# ChEMBL document CHEMBL1123134, “Diterpenoid sweeteners. Synthesis and sensory evaluation of stevioside analogues with improved organoleptic properties” (1985)
# Tests used:
# Format in all cases: functional
# Homo sapiens [1] = organism: Homo sapiens; assay: Sensory evaluation was done for sweetness at a concentration of 534 p.p.m. against compound potency calculated on weight basis.
# Outline: (§1)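 Sweetness tasted in solutions held near pH ~7, so carboxylic acids are ionized. Potency is reported two ways: on a weight basis (Pw) and on a molar basis (Pm).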
# Homo sapiens [2] = organism: Homo sapiens; assay: Sensory evaluation was done for sweetness at a concentration of 534 p.p.m. against compound potency calculated on a molar basis.; outline: as §1
# Homo sapiens [3] = organism: Homo sapiens; assay: Sensory evaluation was done for sweetness at a concentration of 534 p.p.m. against sample intensity relative to 10% sucrose.; outline: as §1
# Homo sapiens [4] = organism: Homo sapiens; assay: Sensory evaluation was done at a concentration of 534 p.p.m. against other properties.
# Outline: (§2)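 Aqueous sample solutions were tasted at about pH 7, so carboxylic acids were in ionized form.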
# Homo sapiens [5] = organism: Homo sapiens; assay: Sensory evaluation was done at a concentration of 534 p.p.m. against property of bitterness.; outline: as §2
# Homo sapiens [6] = organism: Homo sapiens; assay: Sensory evaluation was done at a concentration of 534 p.p.m. against property of sweetness.; outline: as §2
# Homo sapiens [7] = organism: Homo sapiens; assay: Sensory evaluation was done for sweetness at a concentration of 631 p.p.m. against compound potency calculated on weight basis.; outline: as §1
# Homo sapiens [8] = organism: Homo sapiens; assay: Sensory evaluation was done for sweetness at a concentration of 631 p.p.m. against sample intensity relative to 10% sucrose.; outline: as §1
# Homo sapiens [9] = organism: Homo sapiens; assay: Sensory evaluation was done at a concentration of 631 p.p.m. against property of sweetness.; outline: as §2
# Homo sapiens [10] = organism: Homo sapiens; assay: Sensory evaluation was done for sweetness at a concentration of 631 p.p.m. against compound potency calculated on a molar basis.; outline: as §1
# Homo sapiens [11] = organism: Homo sapiens; assay: Sensory evaluation was done at a concentration of 631 p.p.m. against property of bitterness.; outline: as §2
# Homo sapiens [12] = organism: Homo sapiens; assay: Sensory evaluation was done at a concentration of 631 p.p.m. against other properties.; outline: as §2
# Homo sapiens [13] = organism: Homo sapiens; assay: Sensory evaluation was done for sweetness at a concentration of 3000 p.p.m. against sample intensity relative to 10% sucrose.
# Outline: (§3)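 Sensory evaluation of the samples in solution at pH ~7, where carboxylic acids are ionized.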
# Homo sapiens [14] = organism: Homo sapiens; assay: Sensory evaluation was done for sweetness at a concentration of 3000 p.p.m. against compound potency calculated on a molar basis.; outline: as §3
# Homo sapiens [15] = organism: Homo sapiens; assay: Sensory evaluation was done at a concentration of 3000 p.p.m. against other properties.; outline: as §3
# Homo sapiens [16] = organism: Homo sapiens; assay: Sensory evaluation was done for sweetness at a concentration of 3000 p.p.m. against compound potency calculated on weight basis.; outline: as §3
# Homo sapiens [17] = organism: Homo sapiens; assay: Sensory evaluation was done at a concentration of 3000 p.p.m. against property of sweetness.; outline: as §3
# Homo sapiens [18] = organism: Homo sapiens; assay: Sensory evaluation was done at a concentration of 3000 p.p.m. against property of bitterness.; outline: as §3
# Homo sapiens [19] = organism: Homo sapiens; assay: Sensory evaluation was done for sweetness at a concentration of 550 p.p.m. against compound potency calculated on a molar basis.; outline: as §1
# Homo sapiens [20] = organism: Homo sapiens; assay: Sensory evaluation was done at a concentration of 550 p.p.m. against property of sweetness.; outline: as §2
# Homo sapiens [21] = organism: Homo sapiens; assay: Sensory evaluation was done at a concentration of 550 p.p.m. against other properties.; outline: as §2
# Homo sapiens [22] = organism: Homo sapiens; assay: Sensory evaluation was done for sweetness at a concentration of 550 p.p.m. against compound potency calculated on weight basis.; outline: as §1
# Homo sapiens [23] = organism: Homo sapiens; assay: Sensory evaluation was done at a concentration of 550 p.p.m. against property of bitterness.; outline: as §2
# Homo sapiens [24] = organism: Homo sapiens; assay: Sensory evaluation was done for sweetness at a concentration of 550 p.p.m. against sample intensity relative to 10% sucrose.; outline: as §1
# Homo sapiens [25] = organism: Homo sapiens; assay: Sensory evaluation was done at a concentration of 634 p.p.m. against other properties.; outline: as §2
# Homo sapiens [26] = organism: Homo sapiens; assay: Sensory evaluation was done for sweetness at a concentration of 634 p.p.m. against compound potency calculated on weight basis.; outline: as §1
# Homo sapiens [27] = organism: Homo sapiens; assay: Sensory evaluation was done for sweetness at a concentration of 634 p.p.m. against compound potency calculated on a molar basis.; outline: as §1
# Homo sapiens [28] = organism: Homo sapiens; assay: Sensory evaluation was done at a concentration of 634 p.p.m. against property of sweetness.; outline: as §2
# Homo sapiens [29] = organism: Homo sapiens; assay: Sensory evaluation was done for sweetness at a concentration of 634 p.p.m. against sample intensity relative to 10% sucrose.; outline: as §1
# Homo sapiens [30] = organism: Homo sapiens; assay: Sensory evaluation was done at a concentration of 634 p.p.m. against property of bitterness.; outline: as §2
# Homo sapiens [31] = organism: Homo sapiens; assay: Sensory evaluation was done for sweetness at a concentration of 650 p.p.m. against compound potency calculated on weight basis.; outline: as §1
# Homo sapiens [32] = organism: Homo sapiens; assay: Sensory evaluation was done at a concentration of 650 p.p.m. against property of bitterness.; outline: as §2
# Homo sapiens [33] = organism: Homo sapiens; assay: Sensory evaluation was done for sweetness at a concentration of 650 p.p.m. against compound potency calculated on a molar basis.; outline: as §1
# Homo sapiens [34] = organism: Homo sapiens; assay: Sensory evaluation was done at a concentration of 650 p.p.m. against property of sweetness.; outline: as §2
# Homo sapiens [35] = organism: Homo sapiens; assay: Sensory evaluation was done for sweetness at a concentration of 650 p.p.m. against sample intensity relative to 10% sucrose.; outline: as §1
# Homo sapiens [36] = organism: Homo sapiens; assay: Sensory evaluation was done at a concentration of 650 p.p.m. against other properties.; outline: as §2
compound,measurement,setting,value
C=C1C[C@@]23CC[C@H]4[C@@](C)(CCC[C@@]4(C)C(=O)OCCCS(=O)(=O)[O-])[C@@H]2CC[C@]1(O[C@H]1O[C@H](CO)[C@@H](O)[C@H](O)[C@H]1O[C@@H]1O[C@H](CO)[C@@H](O)[C@H](O)[C@H]1O)C3.[Na+],Pw,Homo sapiens [1],160
same,Pm,Homo sapiens [2],360
same,Ip,Homo sapiens [3],0.8
same,Sensory evaluation,Homo sapiens [4],4
same,Sensory evaluation,Homo sapiens [5],4
same,Sensory evaluation,Homo sapiens [6],92
C=C1C[C@@]23CC[C@H]4[C@@](C)(CCC[C@@]4(C)C(=O)OCCC(S(=O)(=O)[O-])S(=O)(=O)[O-])[C@@H]2CC[C@]1(O[C@H]1O[C@H](CO)[C@@H](O)[C@H](O)[C@H]1O[C@@H]1O[C@H](CO)[C@@H](O)[C@H](O)[C@H]1O)C3.[Na+].[Na+],Pw,Homo sapiens [7],120
same,Ip,Homo sapiens [8],0.8
same,Sensory evaluation,Homo sapiens [9],96
same,Pm,Homo sapiens [10],310
same,Sensory evaluation,Homo sapiens [11],0
same,Sensory evaluation,Homo sapiens [12],4
CC12CC[C@](C)(C(=O)O)CC1C1=CC(=O)[C@@H]3[C@@]4(C)CC[C@H](O[C@H]5O[C@H](C(=O)O)[C@@H](O)[C@H](O)[C@H]5O[C@@H]5O[C@H](C(=O)O)[C@@H](O)[C@H](O)[C@H]5O)C(C)(C)[C@@H]4CC[C@@]3(C)[C@]1(C)CC2.N (stereo partly specified),Ip,Homo sapiens [13],1
same,Pm,Homo sapiens [14],90
same,Sensory evaluation,Homo sapiens [15],13
same,Pw,Homo sapiens [16],33
same,Sensory evaluation,Homo sapiens [17],84
same,Sensory evaluation,Homo sapiens [18],3
C=C1C[C@@]23CC[C@H]4[C@@](C)(CCC[C@@]4(C)C(=O)OC(CCC(=O)[O-])C(=O)O)[C@@H]2CC[C@]1(O[C@@H]1O[C@@H](CO)[C@@H](O)[C@H](O)[C@@H]1O[C@@H]1O[C@@H](CO)[C@@H](O)[C@H](O)[C@@H]1O)C3.[Na+] (stereo partly specified),Pm,Homo sapiens [19],380
same,Sensory evaluation,Homo sapiens [20],84
same,Sensory evaluation,Homo sapiens [21],10
same,Pw,Homo sapiens [22],160
same,Sensory evaluation,Homo sapiens [23],2
same,Ip,Homo sapiens [24],0.9
C=C1C[C@@]23CC[C@H]4[C@@](C)(CCC[C@@]4(C)C(=O)OCC(=O)O)[C@@H]2CC[C@]1(O[C@@H]1O[C@@H](CO)[C@@H](O)[C@H](O)[C@@H]1O[C@@H]1O[C@@H](CO)[C@@H](O)[C@H](O)[C@@H]1O)C3,Sensory evaluation,Homo sapiens [25],1
same,Pw,Homo sapiens [26],140
same,Pm,Homo sapiens [27],310
same,Sensory evaluation,Homo sapiens [28],80
same,Ip,Homo sapiens [29],0.9
same,Sensory evaluation,Homo sapiens [30],19
C=C1C[C@@]23CC[C@H]4[C@@](C)(CCC[C@@]4(C)C(=O)OCCCCS(=O)(=O)[O-])[C@@H]2CC[C@]1(O[C@@H]1O[C@@H](CO)[C@@H](O)[C@H](O)[C@@H]1O[C@@H]1O[C@@H](CO)[C@@H](O)[C@H](O)[C@@H]1O)C3.[Na+],Pw,Homo sapiens [31],120
same,Sensory evaluation,Homo sapiens [32],17
same,Pm,Homo sapiens [33],290
same,Sensory evaluation,Homo sapiens [34],79
same,Ip,Homo sapiens [35],0.8
same,Sensory evaluation,Homo sapiens [36],4
